From publication PMC4096040 (The Journal of endocrinology, 2012)

Experiments:
INS-1 cells [1] = test: Pan caspase activity; format: cell-based; conditions: 18.25 μM t-BHP alone, compared with the control group, Fig. 4C
INS-1 cells [2] = test: JC-1 Mitochondrial Membrane Potential Assay; format: cell-based; conditions: 18.25 μM t-BHP alone, 48 h, Fig. 2C
INS-1 cells [3] = test: Mitochondrial cytochrome c release; format: cell-based; conditions: 18.25 μM t-BHP alone, 72 h, Fig. 4A
Method in brief: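 INS-1 cells (100 000/well) were left untreated, given 18.25 μM t-BHP alone, or given t-BHP with 10 μM test compound for 72 h. They were processed according to the kit protocol, with cytochrome c labelled by FITC and nuclei by DAPI. Fluorescence microscopy followed, scoring loss of green signal as cytochrome c release.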

[4] = test system: NEP 24.11, known as neprilysin; conditions: products include GLP1(28–36)amide; ref Hupe-Sodmann et al. 1995; cited from earlier work
[5] = test system: diaminopeptidyl peptidase-4 (DPP4); conditions: removal of the N-terminal two amino acids; ref Lovshin & Drucker 2009; cited from earlier work

| Molecule | caspase activity, stressor alone (INS-1 cells [1]) | mitochondrial potential, stressor alone (INS-1 cells [2]) | cytochrome c release, stressor alone (INS-1 cells [3]) | cleavage by NEP 24.11 [4] | T1/2 of modification to GLP1(9–36)amide by DPP4 [5] [min] |
| --- | --- | --- | --- | --- | --- |
| CC(C)(C)OO [t-BHP, tert-butyl hydro-peroxide] | significant increase in caspase-3 activity | loss of mitochondrial potential | stimulated cytochrome c release | – | – |
| GLP1(7–36)amide: 30 amino acid insulinotropic form of GLP1, known GLP1 receptor agonist | – | – | – | cleaves GLP1(7–36)amide into several smaller peptides | 1 to 2 |
